# Assay results reported in ChEMBL document CHEMBL4152328, “Design, synthesis, in vitro and in silico evaluation of a new series of oxadiazole-based anticancer agents as potential Akt and FAK inhibitors” (Eur J Med Chem, 2018).
# Active and inactive are the calls of the source. No cut-off for these calls is given here.
# Legend:
# C6 [1] = test: Cytotoxicity against rat C6 cells assessed as decrease in cell viability after 24 hrs by MTT assay; format: functional, cell-based; details: C6, 24 h
# Summary of the method: (§1)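 Viability was read as cellular MTT reduction. Cisplatin and GSK690693 were run as reference controls. IC50 values were derived for each cell line.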
# A549 [2] = test: Cytotoxicity against human A549 cells assessed as decrease in cell viability after 24 hrs by MTT assay; format: functional, cell-based; details: A549, 24 h; summary of the method: as §1
# NIH3T3 = test: Cytotoxicity against mouse NIH/3T3 cells assessed as decrease in cell viability after 24 hrs by MTT assay; format: cell-based; details: NIH3T3, 24 h; summary of the method: as §1
# [3] = Selectivity index, ratio of IC50 for mouse NIH/3T3 cells to IC50 for rat C6 cells; format: toxicity; details: NIH/3T3 cells versus C6 cells, read-out: Ratio IC50
# Summary of the method: (§2)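 Selectivity index = IC50 for NIH/3T3 normal fibroblasts / IC50 for the cancer line (A549 or C6). […] An IC50 above 403.00 was taken as 403.00.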
# [4] = Selectivity index, ratio of IC50 for mouse NIH/3T3 cells to IC50 for human A549 cells; format: toxicity; details: NIH/3T3 cells versus A549 cells, read-out: Ratio IC50; summary of the method: as §2
# C6 [5] = test: Induction of apoptosis in rat C6 cells assessed as early/late apoptotic cells at IC50 after 24 hrs by Annexin V-FITC/PI staining based flow cytometry (reference value: 8%); format: functional
# C6 [6] = test: Induction of apoptosis in rat C6 cells assessed as viable cells at IC50 after 24 hrs by Annexin V-FITC/PI staining based flow cytometry (reference value: 90%); format: functional
# A549 [7] = test: Induction of apoptosis in human A549 cells assessed as early/late apoptotic cells at IC50 after 24 hrs by Annexin V-FITC/PI staining based flow cytometry (reference value: 7.1%); format: functional
# A549 [8] = test: Induction of apoptosis in human A549 cells assessed as viable cells at IC50 after 24 hrs by Annexin V-FITC/PI staining based flow cytometry (reference value: 89%); format: functional
# C6 [9] = test: Induction of mitochondrial membrane potential loss in rat C6 cells assessed as intact mitochondrial membrane potential at IC50 measured after 24 hrs by JC-1 staining based flow cytometric analysis (reference value: 80%); format: functional
# C6 [10] = test: Induction of mitochondrial membrane potential loss in rat C6 cells at IC50 measured after 24 hrs by JC-1 staining based flow cytometric analysis (reference value: 19.9%); format: functional
# A549 [11] = test: Induction of mitochondrial membrane potential loss in human A549 cells assessed as intact mitochondrial membrane potential at IC50 measured after 24 hrs by JC-1 staining based flow cytometric analysis (reference value: 90.4%); format: functional
# A549 [12] = test: Induction of mitochondrial membrane potential loss in human A549 cells at IC50 measured after 24 hrs by JC-1 staining based flow cytometric analysis (reference value: 9.8%); format: functional
# C6 [13] = test: Induction of apoptosis in rat C6 cells assessed as caspase-3 negative cell level at IC50 after 24 hrs by FITC-A labeled flow cytometry (reference value: 96.4%); format: functional
# C6 [14] = test: Induction of apoptosis in rat C6 cells assessed as caspase-3 positive cell level at IC50 after 24 hrs by FITC-A labeled flow cytometry (reference value: 4.8%); format: functional
# A549 [15] = test: Induction of apoptosis in human A549 cells assessed as caspase-3 negative cell level at IC50 after 24 hrs by FITC-A labeled flow cytometry (reference value: 98.1%); format: functional
# A549 [16] = test: Induction of apoptosis in human A549 cells assessed as caspase-3 positive cell level at IC50 after 24 hrs by FITC-A labeled flow cytometry (reference value: 2.1%); format: functional
# [17] = molecular target: RAC-alpha serine/threonine-protein kinase (Rattus norvegicus, UniProt P47196); test: Inhibition of Akt in rat C6 cells after 24 hrs by ELISA; format: cell-based
# Summary of the method: (§3)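 In-cell colorimetric ELISA: 10,000 cells/well were treated 24 h, then fixed in 4% formaldehyde for 15 min, permeabilised, quenched and blocked. Primary antibody ran overnight at 4 °C, then HRP conjugate for 30 min, then TMB; absorbance was read at 450 nm. Wells were in triplicate and blank-subtracted. Activity is relative to untreated cells; IC50 came from graphs of three concentrations.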
# [18] = molecular target: RAC-alpha serine/threonine-protein kinase (Homo sapiens, UniProt P31749); test: Inhibition of Akt in human A549 cells after 24 hrs by ELISA; format: cell-based; summary of the method: as §3
# Focal adhesion kinase 1 = Focal adhesion kinase 1 (Rattus norvegicus, UniProt O35346); test: Inhibition of FAK phasphorylation at Tyr397 residues in rat C6 cells after 24 hrs by ELISA; format: cell-based
# Summary of the method: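 Cell-based colorimetric ELISA in C6 cells treated 24 h: cells were fixed in 4% formaldehyde for 20 min, quenched, and blocked for 1 h. Anti-FAK pTyr397, anti-FAK and anti-GAPDH primaries ran overnight at 4 °C, then HRP secondaries for 1.5 h and substrate for 30 min. OD450 was read in duplicate wells; pFAK was normalised to GAPDH. IC50 came from graphs of three concentrations.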
# A549 [19] = test: Induction of apoptotic morphological alterations in human A549 cells assessed as rounding of cells at IC50 after 24 hrs by transmission electron microscopy; format: functional, cell-based
# Summary of the method: (§4)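 Cells were fixed in 2.5% glutaraldehyde in 0.1 M PBS pH 7.4 and held overnight at 4 °C, then agar-embedded and post-fixed in 2% osmium tetroxide. They were dehydrated through graded ethanol, embedded in EPON 812, ultrathin-sectioned and examined by transmission electron microscopy.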
# A549 [20] = test: Induction of apoptotic morphological alterations in human A549 cells assessed as disruption of cellular organization at IC50 after 24 hrs by transmission electron microscopy; format: functional, cell-based; summary of the method: as §4
# A549 [21] = test: Induction of apoptotic morphological alterations in human A549 cells assessed as cell shrinkage at IC50 after 24 hrs by transmission electron microscopy; format: functional, cell-based; summary of the method: as §4
# A549 [22] = test: Induction of apoptotic morphological alterations in human A549 cells assessed as DNA condensation at IC50 after 24 hrs by transmission electron microscopy; format: functional, cell-based; summary of the method: as §4
# A549 [23] = test: Induction of apoptotic morphological alterations in human A549 cells assessed as organellar membrane damage at IC50 after 24 hrs by transmission electron microscopy; format: functional, cell-based; summary of the method: as §4
# C6 [24] = test: Induction of apoptotic morphological alterations in rat C6 cells assessed as rounding of cells at IC50 after 24 hrs by transmission electron microscopy; format: functional, cell-based; summary of the method: as §4
# C6 [25] = test: Induction of apoptotic morphological alterations in rat C6 cells assessed as disruption of cellular organization at IC50 after 24 hrs by transmission electron microscopy; format: functional, cell-based; summary of the method: as §4
# C6 [26] = test: Induction of apoptotic morphological alterations in rat C6 cells assessed as cell shrinkage at IC50 after 24 hrs by transmission electron microscopy; format: functional, cell-based; summary of the method: as §4
# C6 [27] = test: Induction of apoptotic morphological alterations in rat C6 cells assessed as DNA condensation at IC50 after 24 hrs by transmission electron microscopy; format: functional, cell-based; summary of the method: as §4
# C6 [28] = test: Induction of apoptotic morphological alterations in rat C6 cells assessed as organellar membrane damage at IC50 after 24 hrs by transmission electron microscopy; format: functional, cell-based; summary of the method: as §4
# A549 [29] = test: Induction of apoptotic morphological alterations in human A549 cells assessed as increase in large vacuoles in cytoplasm containing degraded cellular material at IC50 after 24 hrs by transmission electron microscopy; format: functional, cell-based; summary of the method: as §4
# A549 [30] = test: Induction of apoptotic morphological alterations in human A549 cells assessed as membrane damage at IC50 after 24 hrs by transmission electron microscopy; format: functional, cell-based; summary of the method: as §4
# A549 [31] = test: Induction of apoptotic morphological alterations in human A549 cells assessed as nuclear fragmentation at IC50 after 24 hrs by transmission electron microscopy; format: functional, cell-based; summary of the method: as §4
# C6 [32] = test: Induction of apoptotic morphological alterations in rat C6 cells assessed as chromatin condensation at IC50 after 24 hrs by transmission electron microscopy; format: functional, cell-based; summary of the method: as §4
# C6 [33] = test: Induction of apoptotic morphological alterations in rat C6 cells assessed as large vacuoles at IC50 after 24 hrs by transmission electron microscopy; format: functional, cell-based; summary of the method: as §4
# C6 [34] = test: Induction of apoptotic morphological alterations in rat C6 cells assessed as membrane damage at IC50 after 24 hrs by transmission electron microscopy; format: functional, cell-based; summary of the method: as §4
# Sequence of RAC-alpha serine/threonine-protein kinase (Rattus norvegicus, UniProt P47196) (P47196 whole entry): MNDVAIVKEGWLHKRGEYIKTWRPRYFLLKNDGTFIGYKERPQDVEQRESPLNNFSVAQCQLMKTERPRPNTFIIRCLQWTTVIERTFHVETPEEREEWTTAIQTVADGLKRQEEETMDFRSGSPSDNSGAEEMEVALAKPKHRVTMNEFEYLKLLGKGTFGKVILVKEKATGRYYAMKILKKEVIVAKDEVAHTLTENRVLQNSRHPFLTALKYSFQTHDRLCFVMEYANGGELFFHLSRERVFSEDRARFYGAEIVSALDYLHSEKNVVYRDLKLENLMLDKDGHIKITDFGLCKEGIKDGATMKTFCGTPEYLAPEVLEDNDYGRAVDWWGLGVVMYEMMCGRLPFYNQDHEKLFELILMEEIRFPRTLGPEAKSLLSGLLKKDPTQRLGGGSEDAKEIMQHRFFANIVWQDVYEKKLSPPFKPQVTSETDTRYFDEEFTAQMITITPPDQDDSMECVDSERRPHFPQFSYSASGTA
# Sequence of Focal adhesion kinase 1 (O35346 whole entry): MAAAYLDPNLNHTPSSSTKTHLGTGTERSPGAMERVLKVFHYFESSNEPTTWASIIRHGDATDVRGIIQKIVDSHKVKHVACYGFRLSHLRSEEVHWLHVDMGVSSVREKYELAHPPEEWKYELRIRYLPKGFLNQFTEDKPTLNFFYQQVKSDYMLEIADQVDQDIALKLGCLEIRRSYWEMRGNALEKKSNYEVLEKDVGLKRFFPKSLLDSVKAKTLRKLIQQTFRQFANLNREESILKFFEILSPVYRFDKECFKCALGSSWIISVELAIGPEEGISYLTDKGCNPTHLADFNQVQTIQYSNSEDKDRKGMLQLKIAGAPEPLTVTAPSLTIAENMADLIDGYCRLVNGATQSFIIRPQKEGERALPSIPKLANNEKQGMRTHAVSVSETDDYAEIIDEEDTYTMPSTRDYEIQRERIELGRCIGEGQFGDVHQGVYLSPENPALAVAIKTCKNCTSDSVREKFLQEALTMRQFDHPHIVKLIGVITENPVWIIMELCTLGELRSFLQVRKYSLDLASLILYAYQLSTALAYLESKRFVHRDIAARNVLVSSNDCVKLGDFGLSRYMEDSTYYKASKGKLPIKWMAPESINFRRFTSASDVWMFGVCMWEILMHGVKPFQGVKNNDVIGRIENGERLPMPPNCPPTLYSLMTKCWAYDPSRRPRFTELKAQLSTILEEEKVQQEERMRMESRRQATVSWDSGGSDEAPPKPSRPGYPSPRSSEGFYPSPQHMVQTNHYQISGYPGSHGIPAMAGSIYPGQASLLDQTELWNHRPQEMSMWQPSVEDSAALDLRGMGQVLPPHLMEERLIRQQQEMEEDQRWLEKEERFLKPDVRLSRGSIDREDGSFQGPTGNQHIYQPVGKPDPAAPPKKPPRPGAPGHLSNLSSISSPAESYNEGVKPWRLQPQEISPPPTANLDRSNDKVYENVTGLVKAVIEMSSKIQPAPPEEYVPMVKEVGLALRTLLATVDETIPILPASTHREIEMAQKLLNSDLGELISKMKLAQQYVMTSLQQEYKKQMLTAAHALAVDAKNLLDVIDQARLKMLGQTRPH
# Sequence of RAC-alpha serine/threonine-protein kinase (Homo sapiens, UniProt P31749) (P31749 whole entry): as the sequence (P47196 whole entry) above, with N2S, E46D, S50A, R112K, T117E, A137S, T389K, N410G, D415H counted along it
IC50 [17] [µM],IC50 [18] [µM],IC50 (Focal adhesion kinase 1) [µM],SMILES,IC50 (C6 [1]) [µM],IC50 (A549 [2]) [µM],IC50 (NIH3T3) [µM],selectivity ratio [3],selectivity ratio [4],Activity (C6 [5]) [%],Activity (C6 [6]) [%],Activity (A549 [7]) [%],Activity (A549 [8]) [%],Activity (C6 [9]) [%],Activity (C6 [10]) [%],Activity (A549 [11]) [%],Activity (A549 [12]) [%],Activity (C6 [13]) [%],Activity (C6 [14]) [%],Activity (A549 [15]) [%],Activity (A549 [16]) [%],also measured
44.5,138,105,O=C(CSc1nnc(COc2ccc3c(c2)CCCC3)o1)Nc1ncc([N+](=O)[O-])s1,66.7,115,> 403,> 6.04,> 3.5,12.3,80.8,25.3,67.8,0.6,98,2.4,95.5,90.1,11.3,95.1,5.4,Activity (A549 [19]): Active; Activity (A549 [20]): Active; Activity (A549 [21]): Active; Activity (A549 [22]): Active; Activity (A549 [23]): Active; Activity (C6 [24]): Active; Activity (C6 [25]): Active; Activity (C6 [26]): Active; Activity (C6 [27]): Active; Activity (C6 [28]): Active
–,–,–,CCOc1ccc2nc(NC(=O)CSc3nnc(COc4ccc5c(c4)CCCC5)o3)sc2c1,93.3,283,> 403,> 4.32,> 1.42,–,–,–,–,–,–,–,–,–,–,–,–,–
–,–,–,Cc1ccc2nc(NC(=O)CSc3nnc(COc4ccc5c(c4)CCCC5)o3)sc2c1,108,210,> 403,> 3.72,> 1.92,–,–,–,–,–,–,–,–,–,–,–,–,–
2.6,27.5,19.5,COc1ccc2nc(NC(=O)CSc3nnc(COc4ccc5c(c4)CCCC5)o3)sc2c1,4.63,39.3,94.3,20.4,2.4,5,92.3,12.2,71.7,24.4,74.4,69.8,27.9,69.8,33.9,76.4,25,Activity (A549 [19]): Active; Activity (A549 [20]): Active; Activity (A549 [21]): Active; Activity (A549 [22]): Active; Activity (A549 [23]): Active; Activity (C6 [24]): Active; Activity (C6 [25]): Active; Activity (C6 [26]): Active; Activity (C6 [27]): Active; Activity (C6 [28]): Active; Activity (A549 [29]): Active; Activity (A549 [30]): Active; Activity (A549 [31]): Active; Activity (C6 [32]): Active; Activity (C6 [33]): Active; Activity (C6 [34]): Active
–,–,–,O=C(CSc1nnc(COc2ccc3c(c2)CCCC3)o1)Nc1nc2ccccc2s1,153,247,96.7,0.63,0.39,–,–,–,–,–,–,–,–,–,–,–,–,–
–,–,–,O=C(CSc1nnc(COc2ccc3c(c2)CCCC3)o1)Nc1nccs1,213,228,> 403,> 1.89,> 1.76,–,–,–,–,–,–,–,–,–,–,–,–,–
6.97,–,–,CCn1c(-c2nonc2N)nc2c(C#CC(C)(C)O)ncc(OC[C@H]3CCCNC3)c21 [GSK-690693],14.5,105,–,–,–,–,–,–,–,–,–,–,–,–,–,–,–,–
–,–,–,O=C(CSc1nnc(COc2ccc3c(c2)CCCC3)o1)Nc1nc2ccc(Cl)cc2s1,237,263,247,1.04,0.94,–,–,–,–,–,–,–,–,–,–,–,–,–
–,–,–,O=C(CSc1nnc(COc2ccc3c(c2)CCCC3)o1)Nc1nc2ccc([N+](=O)[O-])cc2s1,98.3,233,336,3.41,1.44,–,–,–,–,–,–,–,–,–,–,–,–,–
165,98.3,118,O=C(CSc1nnc(COc2ccc3c(c2)CCCC3)o1)Nc1nc2ccc(F)cc2s1,89.3,91.7,292,3.27,3.18,11.9,84.9,17,79.1,32.6,60.1,78.2,21,90.8,11.7,93.5,7.1,Activity (A549 [19]): Active; Activity (A549 [20]): Active; Activity (A549 [21]): Active; Activity (A549 [22]): Active; Activity (A549 [23]): Active; Activity (C6 [24]): Active; Activity (C6 [25]): Active; Activity (C6 [26]): Active; Activity (C6 [27]): Active; Activity (C6 [28]): Active
